Experimental data: ChEMBL document CHEMBL2057067, “Synthesis of phenserine analogues and evaluation of their cholinesterase inhibitory activities” (Bioorg Med Chem, 2012)

Legend:
[1] = target: T1, Acetylcholinesterase (Rattus norvegicus) (UniProt P37136); assay: (§1) Inhibition of AChE in Wistar rat brain homogenate using acetylthiocholine iodide as substrate after 0.5 hrs by Ellman's method; assay type: tissue-based
T1 sequence (whole entry): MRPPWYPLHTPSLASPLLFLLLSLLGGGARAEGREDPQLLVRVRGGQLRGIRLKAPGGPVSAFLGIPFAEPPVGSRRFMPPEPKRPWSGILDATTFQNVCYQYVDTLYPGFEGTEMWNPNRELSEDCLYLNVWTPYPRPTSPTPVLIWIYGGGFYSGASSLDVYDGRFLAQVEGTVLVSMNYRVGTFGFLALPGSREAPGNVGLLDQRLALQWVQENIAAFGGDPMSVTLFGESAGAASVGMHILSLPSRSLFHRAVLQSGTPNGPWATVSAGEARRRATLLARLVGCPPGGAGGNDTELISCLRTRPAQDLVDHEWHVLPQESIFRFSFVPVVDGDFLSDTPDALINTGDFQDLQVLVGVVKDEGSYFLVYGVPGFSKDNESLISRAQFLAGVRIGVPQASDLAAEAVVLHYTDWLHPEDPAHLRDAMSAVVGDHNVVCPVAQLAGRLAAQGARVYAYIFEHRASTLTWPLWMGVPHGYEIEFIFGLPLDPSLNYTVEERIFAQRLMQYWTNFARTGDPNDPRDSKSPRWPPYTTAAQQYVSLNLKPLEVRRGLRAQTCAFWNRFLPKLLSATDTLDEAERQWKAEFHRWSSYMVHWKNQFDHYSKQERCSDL
How it was run: (§2)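 Male Wistar ST rats (8–10 weeks old). Inhibitor is preincubated with homogenate (3:10 v/v) for 0.5 h at 37 °C. Ellman assay in 0.1 M phosphate with DTNB (10 mM stock) and acetylthiocholine (75 mM stock). A412 is recorded for 2 min at 25 °C, and the last-minute change gives activity. Four dose-response curves.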

[2] = target: T2, Acetylcholinesterase (Rattus norvegicus, UniProt P37136); assay: as §1; assay type: tissue-based; how it was run: as §2
T2 sequence (P37136 whole entry): T1 sequence (whole entry)

[3] = target: Butyrylcholinesterase (Rattus norvegicus) (UniProt Q9JKC1); assay: (§3) Inhibition of BuChE in Wistar rat plasma using acetylthiocholine iodide as substrate after 0.5 hrs by Ellman's method
Chain of Butyrylcholinesterase (Rattus norvegicus) (Q9JKC1 as listed by the source): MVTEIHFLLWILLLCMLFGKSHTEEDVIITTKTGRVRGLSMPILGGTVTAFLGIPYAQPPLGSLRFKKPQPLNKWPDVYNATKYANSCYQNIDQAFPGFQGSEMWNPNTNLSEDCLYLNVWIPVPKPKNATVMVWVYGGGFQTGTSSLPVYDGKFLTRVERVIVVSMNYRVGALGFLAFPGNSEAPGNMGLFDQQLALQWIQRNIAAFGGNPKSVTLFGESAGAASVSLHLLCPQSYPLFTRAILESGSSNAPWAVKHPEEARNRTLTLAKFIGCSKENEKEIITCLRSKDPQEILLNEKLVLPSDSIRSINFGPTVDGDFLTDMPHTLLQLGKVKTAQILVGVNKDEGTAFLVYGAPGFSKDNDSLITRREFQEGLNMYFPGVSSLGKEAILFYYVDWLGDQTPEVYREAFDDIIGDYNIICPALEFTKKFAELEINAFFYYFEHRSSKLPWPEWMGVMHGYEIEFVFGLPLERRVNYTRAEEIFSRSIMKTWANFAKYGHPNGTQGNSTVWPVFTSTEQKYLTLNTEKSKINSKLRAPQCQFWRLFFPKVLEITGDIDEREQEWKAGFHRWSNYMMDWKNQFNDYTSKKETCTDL

[4] = target: Butyrylcholinesterase (Rattus norvegicus, UniProt Q9JKC1); assay: as §3
Chain of Butyrylcholinesterase (Q9JKC1 whole entry): as the sequence (Q9JKC1 as listed by the source) above

[5] = organism: Rattus norvegicus; assay: Selectivity ratio of IC50 for BuChE in Wistar rat plasma to IC50 for AChE in Wistar rat brain homogenate; assay type: tissue-based

SMILES | inhibition [1] | IC50 [2] | inhibition [3] | IC50 [4] | Ratio IC50 [5]
C=CC[C@]12CCN(C)[C@@H]1N(C)c1ccc(OC(=O)Nc3ccccc3)cc12 | Dose-dependent effect | 1.26 µM | Dose-dependent effect | > 100 µM | > 79
C=C[C@@]12CCN(C)[C@@H]1N(C)c1ccc(OC(=O)Nc3ccccc3)cc12 | Dose-dependent effect | 0.644 µM | Dose-dependent effect | 41.9 µM | 65
CC[C@]12CCN(C)[C@@H]1N(C)c1ccc(OC(=O)Nc3ccccc3)cc12 | Dose-dependent effect | 0.373 µM | Dose-dependent effect | 36.2 µM | 97
CCC(C)(C)[C@@]12CCN(C)[C@@H]1N(C)c1ccc(OC(=O)Nc3ccccc3)cc12 | Dose-dependent effect | 9.5 µM | Dose-dependent effect | > 100 µM | > 11
CN1CC[C@@]2(C)c3cc(OC(=O)Nc4ccccc4)ccc3N(C)C12 (stereo partly specified) | Dose-dependent effect | 0.0283 µM | Dose-dependent effect | 30 µM | 1100
C=CCC12CCN(C)C1N(C)c1ccc(OC(=O)Nc3ccccc3)cc12 (racemic) | Dose-dependent effect | 3.77 µM | Dose-dependent effect | > 100 µM | > 27
C=CCC12CCN(C)C1N(C)c1ccc(OC(=O)Nc3ccc(C(C)C)cc3)cc12 (racemic) | Dose-dependent effect | > 10 µM | Dose-dependent effect | > 10 µM | 
C=CCC12CCN(C)C1N(C)c1ccc(OC(=O)Nc3ccc(Br)cc3)cc12 (racemic) | Dose-dependent effect | > 10 µM | Dose-dependent effect | > 10 µM | 
C=CCC12CCN(C)C1N(C)c1ccc(OC(=O)Nc3ccc(F)cc3)cc12 (racemic) | Dose-dependent effect | 4.36 µM | Dose-dependent effect | > 100 µM | > 23
C=CCC12CCN(C)C1N(C)c1ccc(OC(=O)Nc3ccccc3F)cc12 (racemic) | Dose-dependent effect | 3.55 µM | Dose-dependent effect | 87.3 µM | 25
CCCC12CCN(C)C1N(C)c1ccc(OC(=O)Nc3ccccc3)cc12 (racemic) | Dose-dependent effect | 3.66 µM | Dose-dependent effect | > 100 µM | > 27
C=CC12CCN(C)C1N(C)c1ccc(OC(=O)Nc3ccccc3)cc12 (racemic) | Dose-dependent effect | 0.749 µM | Dose-dependent effect | > 30 µM | > 40
CCC12CCN(C)C1N(C)c1ccc(OC(=O)Nc3ccccc3)cc12 (racemic) | Dose-dependent effect | 0.397 µM | Dose-dependent effect | 30 µM | 76
CCC(C)(C)C12CCN(C)C1N(C)c1ccc(OC(=O)Nc3ccccc3)cc12 (racemic) | Dose-dependent effect | 18.4 µM | Dose-dependent effect | > 100 µM | > 5.4
C=CCC12CC(=O)N(C)C1N(C)c1ccc(OC(=O)Nc3ccccc3)cc12 (racemic) | Dose-dependent effect | 4.73 µM | Dose-dependent effect | 65.3 µM | 14
CNC(=O)Oc1ccc2c(c1)[C@]1(C)CCN(C)[C@@H]1N2C [PHYSOSTIGMINE] | Dose-dependent effect |  | Dose-dependent effect | 0.0584 µM | 
